According to PMC4245169 (ACS Chemical Biology, 2014):

Tests used:
[1] = test system: E. coli whole cell extract (prokaryotic ribosomal preparation); assay: Cell free translation inhibition, E. coli S30 extract, luciferase reporter; type: biochemical; conditions: read-out: E. coli IC50, average of three independent experiments
Method in brief: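 Test compound at varying concentrations preincubated 20 min at room temperature with E. coli S30 extract plus all amino acids. Luciferase control template then added and translation run 60 min at 37 °C, stopped on ice 5 min. Luminescence read right after luciferin addition. Triplicates normalised to vehicle control; macrolide positive controls. IC50 by logit regression, averaged over three independent experiments.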

[2] = test system: rabbit reticulocyte whole cell lysate (eukaryotic ribosomal preparation); assay: Cell free translation inhibition, rabbit reticulocyte lysate; type: biochemical
Method in brief: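 Nuclease-treated rabbit reticulocyte lysate was preincubated with test compound at varying concentrations and all amino acids for 20 min at room temperature. Luciferase control template was then added, and translation ran at 30 °C for 90 min before stopping on ice for 5 min. Luminescence was read after luciferin addition. Samples were run in triplicate and normalized to vehicle control. IC50 was fit by logit regression and averaged over three independent experiments.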

E. coli 23S rRNA [3] = assay: CMCT chemical footprinting of 23S rRNA in intact 70S ribosomes; type: binding; conditions: primer 2180; peptolides and 7b 150 μM, clarithromycin 50 μM
E. coli 23S rRNA [4] = conditions: cited from earlier work

| Structure (SMILES) | IC50 [1] [nM] | inhibition of eukaryotic translation (in words) ([2]; RRL, controls at 250 μM) | IC50 ([2]; read-out: rabbit retic. IC50, cell free translation, luciferase reporter, average of three independent experiments) [nM] | protection of U1963 from CMCT modification (E. coli 23S rRNA [3]) | protection of A752 (E. coli 23S rRNA [4]) |
| --- | --- | --- | --- | --- | --- |
| CC[C@H]1OC(=O)[C@H](C)[C@@H](O[C@H]2C[C@@](C)(OC)[C@@H](O)[C@H](C)O2)[C@H](C)[C@@H](O[C@@H]2O[C@H](C)C[C@H](N(C)C)[C@H]2O)[C@](C)(OC)C[C@@H](C)C(=O)[C@H](C)[C@@H](O)[C@]1(C)O [clarithromycin 1, clarithromycin] | 320 ± 120 | inactive | > 250000 | available to CMCT modification |  |
| CC[C@H]1OC(=O)[C@H](C)C(=O)[C@H](C)[C@@H](O[C@@H]2O[C@H](C)C[C@H](N(C)C)[C@H]2O)[C@](C)(OC)C[C@@H](C)C(=O)[C@H](C)[C@H]2N(CCCCn3cnc(-c4cccnc4)c3)C(=O)O[C@]12C [TEL, telithromycin] |  |  |  |  | protected |
